ChEMBL document CHEMBL1255408, “Roles of calcineurin and Crz1 in antifungal susceptibility and virulence of Candida glabrata” (2010)
≈ marks a conversion by molar mass, not a printed value. Calls of active or inactive are those of the source. The rule behind the calls is not given here. Starred links: 1 amine or outer side, 2 acyl side, 3 side chain; linkers in the order of their positions; H or OH if unused. Positions of bridges follow the written chain, without caps; N, C: chain ends. Non-standard residues stand in square brackets, D forms with d. Residues, ends and D or L forms follow the SMILES beside them. *: point of attachment. hTyr(3S-OH,4S-OH,3'-OSO3H) = N[C@H](C(=O)O)[C@H](O)[C@@H](O)c1ccc(O)c(OS(=O)(=O)O)c1; Orn(4R-OH,5R-OH) = O=C([C@H](C[C@@H](O)[C@@H](O)N[*:3])N[*:1])[*:2]; Pro(3S-OH,4S-Me) = C[C@H]1CN[C@H](C(=O)O)[C@H]1O; X1 = CCCCCOc1ccc(-c2cc(-c3ccc(C(=O)*)cc3)no2)cc1; Gln(3R-OH) = NC(=O)C[C@@H](O)[C@H](N)C(=O)O; Hyp = O=C(O)[C@@H]1C[C@@H](O)CN1

How the values were obtained:
Nakaseomyces glabratus [1] = test: Antimicrobial activity against Candida glabrata TG162 containing calcineurin deltacnb1 mutant by colorimetric microdilution method; type: functional
In short: (§1)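 MIC by commercially prepared colorimetric broth microdilution panel; agents tested were fluconazole, miconazole, itraconazole, voriconazole and amphotericin B.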

Nakaseomyces glabratus [2] = test: Antimicrobial activity against Candida glabrata TG172 containing deltacrz1 mutant by colorimetric microdilution method; type: functional; in short: as §1
Nakaseomyces glabratus [3] = test: Antimicrobial activity against deltacrz1 mutant containing Candida glabrata TG173 complemented with CRZ1 gene by colorimetric microdilution method; type: functional; in short: as §1
Nakaseomyces glabratus [4] = test: Antimicrobial activity against calcineurin deltacnb1 mutant containing Candida glabrata TG163 complemented with CNB1 gene by colorimetric microdilution method; type: functional; in short: as §1
Nakaseomyces glabratus [5] = test: Antimicrobial activity against wild type Candida glabrata TG11 by colorimetric microdilution method; type: functional; in short: as §1
Nakaseomyces glabratus [6] = test: Antimicrobial activity against Candida glabrata TG162 containing calcineurin deltacnb1 mutant at 0.8 mg/ml after 48 hrs; type: functional, organism-based
In short: (§2)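 Spot assay: serial 10-fold dilutions of log-phase cells spotted on minimal-medium plates containing micafungin, Congo red or calcofluor white. Plates incubated 48 h at 30°C; each test repeated at least three times.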

Nakaseomyces glabratus [7] = test: Antimicrobial activity against Candida glabrata TG172 containing deltacrz1 mutant at 0.8 mg/ml after 48 hrs; type: functional, organism-based; in short: as §2
Nakaseomyces glabratus [8] = test: Fungistatic activity against wild type Candida glabrata TG11 assessed as reduction in […] cell viability by time kill study; type: functional, organism-based
In short: (§3)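 Time-kill: log-phase cells at 5 × 10^5 CFU/ml in minimal medium with agitation, with or without fluconazole at several concentrations. Total cells counted by hemocytometer, viable cells by plating dilutions on YPD. Read-out is percent viability; mean and SD of three independent experiments.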

Nakaseomyces glabratus [9] = test: Fungistatic activity against calcineurin deltacnb1 mutant containing Candida glabrata TG163 complemented with CNB1 gene assessed as reduction in […] cell viability by time kill study; type: functional, organism-based; in short: as §3
Nakaseomyces glabratus [10] = test: Fungicidal activity against Candida glabrata TG162 containing calcineurin deltacnb1 mutant assessed as reduction in […] cell viability by time kill study; type: functional, organism-based; in short: as §3
Nakaseomyces glabratus [11] = test: Antimicrobial activity against Candida glabrata TG172 containing deltacrz1 mutant assessed as reduction in […] cell viability by time kill study; type: functional, organism-based; in short: as §3
Nakaseomyces glabratus [12] = test: Antimicrobial activity against deltacrz1 mutant containing Candida glabrata TG173 complemented with CRZ1 gene assessed as reduction in […] cell viability by time kill study; type: functional, organism-based; in short: as §3
Nakaseomyces glabratus [13] = test: Fungicidal activity against deltacrz1 mutant containing Candida glabrata TG173 complemented with CRZ1 gene at 0.03 ug/ml after 24 hrs by colorimetric microdilution method; type: functional, organism-based
In short: (§4)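 Log-phase cells at 2.5 × 10^3 CFU/ml in minimal medium, with or without micafungin (dissolved in distilled water). OD600 read after 24 h. Percent absorbance at 0.03 μg/ml relative to drug-free culture; mean and SD of three independent experiments.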

Nakaseomyces glabratus [14] = test: Fungistatic activity against wild type Candida glabrata TG11 at 0.03 ug/ml after 24 hrs by colorimetric microdilution method; type: functional, organism-based
Nakaseomyces glabratus [15] = test: Fungicidal activity against Candida glabrata TG162 containing calcineurin deltacnb1 mutant at 0.03 ug/ml after 24 hrs by colorimetric microdilution method; type: functional, organism-based; in short: as §4
Nakaseomyces glabratus [16] = test: Fungicidal activity against Candida glabrata TG172 containing deltacrz1 mutant at 0.03 ug/ml after 24 hrs by colorimetric microdilution method; type: functional, organism-based; in short: as §4
Nakaseomyces glabratus [17] = test: Fungicidal activity against calcineurin deltacnb1 mutant containing Candida glabrata TG163 complemented with CNB1 gene at 0.03 ug/ml after 24 hrs by colorimetric microdilution method; type: functional, organism-based; in short: as §4
Nakaseomyces glabratus [18] = test: Antimicrobial activity against Candida glabrata TG162 containing calcineurin deltacnb1 mutant at 1 mg/ml after 48 hrs; type: functional, organism-based; in short: as §2
Nakaseomyces glabratus [19] = test: Antimicrobial activity against Candida glabrata TG172 containing deltacrz1 mutant at 1 mg/ml after 48 hrs; type: functional, organism-based; in short: as §2

| SMILES | MIC (Nakaseomyces glabratus [1]) | MIC (Nakaseomyces glabratus [2]) | MIC (Nakaseomyces glabratus [3]) | MIC (Nakaseomyces glabratus [4]) | MIC (Nakaseomyces glabratus [5]) | also measured |
| --- | --- | --- | --- | --- | --- | --- |
| CCC(C)n1ncn(-c2ccc(N3CCN(c4ccc(OCC5COC(Cn6cncn6)(c6ccc(Cl)cc6Cl)O5)cc4)CC3)cc2)c1=O (centres undefined) [ITRACONAZOLE] | 0.5 µg/mL (≈ 0.709 µM) | 1 µg/mL (≈ 1.42 µM) | 1 µg/mL (≈ 1.42 µM) | 2 µg/mL (≈ 2.83 µM) | 2 µg/mL (≈ 2.83 µM) |  |
| O=S(=O)(O)c1cc(Nc2nc(Nc3ccccc3)nc(N(CCO)CCO)n2)ccc1/C=C/c1ccc(Nc2nc(Nc3ccccc3)nc(N(CCO)CCO)n2)cc1S(=O)(=O)O |  |  |  |  |  | growth inhibition (GI) (Nakaseomyces glabratus [6]): Active; growth inhibition (GI) (Nakaseomyces glabratus [7]): inactive |
| OC(Cn1cncn1)(Cn1cncn1)c1ccc(F)cc1F [FLUCONAZOLE] | 4 µg/mL (≈ 13.1 µM) | 32 µg/mL (≈ 104 µM) | 16 µg/mL (≈ 52.2 µM) | 16 µg/mL (≈ 52.2 µM) | 16 µg/mL (≈ 52.2 µM) | growth inhibition (GI) (Nakaseomyces glabratus [8]): Active; growth inhibition (GI) (Nakaseomyces glabratus [9]): Active; growth inhibition (GI) (Nakaseomyces glabratus [10]): Active; growth inhibition (GI) (Nakaseomyces glabratus [11]): inactive; growth inhibition (GI) (Nakaseomyces glabratus [12]): inactive |
| C[C@@H]1[C@H](O)[C@@H](C)/C=C/C=C/C=C/C=C/C=C/C=C/C=C/[C@H](O[C@@H]2O[C@H](C)[C@@H](O)[C@H](N)[C@@H]2O)C[C@@H]2O[C@](O)(C[C@@H](O)C[C@@H](O)[C@H](O)CC[C@@H](O)C[C@@H](O)CC(=O)O[C@H]1C)C[C@H](O)[C@H]2C(=O)O [AMPHOTERICIN B] | 0.5 µg/mL (≈ 0.541 µM) | 0.5 µg/mL (≈ 0.541 µM) | 0.5 µg/mL (≈ 0.541 µM) | 0.5 µg/mL (≈ 0.541 µM) | 0.5 µg/mL (≈ 0.541 µM) |  |
| C[C@@H](c1ncncc1F)[C@](O)(Cn1cncn1)c1ccc(F)cc1F [VORICONAZOLE] | 0.125 µg/mL (≈ 0.358 µM) | 0.5 µg/mL (≈ 1.43 µM) | 0.25 µg/mL (≈ 0.716 µM) | 0.25 µg/mL (≈ 0.716 µM) | 0.25 µg/mL (≈ 0.716 µM) |  |
| CCCCCOc1ccc(-c2cc(-c3ccc(C(=O)N[C@H]4C[C@@H](O)[C@@H](O)NC(=O)[C@@H]5[C@@H](O)[C@@H](C)CN5C(=O)[C@H]([C@H](O)CC(N)=O)NC(=O)[C@H]([C@H](O)[C@@H](O)c5ccc(O)c(OS(=O)(=O)O)c5)NC(=O)[C@@H]5C[C@@H](O)CN5C(=O)[C@H]([C@@H](C)O)NC4=O)cc3)no2)cc1 (X1-[Orn(4R-OH,5R-OH)]T[Hyp][hTyr(3S-OH,4S-OH,3'-OSO3H)][Gln(3R-OH)][Pro(3S-OH,4S-Me)]; lactam 1-C) |  |  |  |  |  | growth inhibition (GI) (Nakaseomyces glabratus [13]): inactive; growth inhibition (GI) (Nakaseomyces glabratus [14]): Active; growth inhibition (GI) (Nakaseomyces glabratus [15]): Active; growth inhibition (GI) (Nakaseomyces glabratus [16]): Active; growth inhibition (GI) (Nakaseomyces glabratus [17]): inactive |
| Nc1c(/N=N/c2ccc(-c3ccc(/N=N/c4cc(S(=O)(=O)O)c5ccccc5c4N)cc3)cc2)cc(S(=O)(=O)O)c2ccccc12 |  |  |  |  |  | growth inhibition (GI) (Nakaseomyces glabratus [18]): Active; growth inhibition (GI) (Nakaseomyces glabratus [19]): Active |
| Clc1ccc(COC(Cn2ccnc2)c2ccc(Cl)cc2Cl)c(Cl)c1 (centres undefined) [MICONAZOLE] | 0.125 µg/mL (≈ 0.3 µM) | 1 µg/mL (≈ 2.4 µM) | 0.5 µg/mL (≈ 1.2 µM) | 0.5 µg/mL (≈ 1.2 µM) | 0.5 µg/mL (≈ 1.2 µM) |  |
